Consider one substance from ChEMBL document CHEMBL3779860, “A Designed Tryptophan- and Lysine/Arginine-Rich Antimicrobial Peptide with Therapeutic Potential for Clinical Antibiotic-Resistant Candida albicans Vaginitis” (J Med Chem, 2016).

The source made the active and inactive calls.

Data set [1] has as its system Candida albicans. Briefly: Effect on cell morphology in antibiotic resistant Candida albicans clinical isolate 08030809 assessed as intracellular inclusions at MIC to 2.5 times MIC after 30 mins by scanning electron microscopy. Type of data set: functional, organism-based. The method, boiled down: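 Exponential-phase C. albicans 08030809 was washed in PBS and resuspended in Sabouraud medium. Cells were treated 30 min at 37°C alongside a vehicle control. They were then fixed in 2.5% glutaraldehyde (4°C, 2 h) and 1% osmium tetroxide, dehydrated through graded ethanol, freeze-dried from tert-butanol, gold-coated and imaged by SEM. Images are typical of three experiments.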

Data set [2] relates to Mus musculus. Briefly: Antiinflammatory activity in antibiotic resistant Candida albicans clinical isolate 08030809 induced mouse vaginitis model assessed as reduction in TNF-alpha secretion in vaginal tissue at 20 ug administered as intravaginal instillation measured on day 10 by ELISA. The data set is classed as functional, Vagina. The method, boiled down: (§1)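 Same estradiol-primed mouse model, infected intravaginally with C. albicans 08030809 and treated by intravaginal instillation (20 µL/mouse). Vaginal canals excised on day 10 of treatment and homogenised in 0.9% NaCl. Supernatant taken after 2,000 g for 15 min. TNF-α, IL-6, IL-1β and IL-10 measured by ELISA. Mean ± SE of three independent experiments; unpaired t-test versus vehicle.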
A general note: ELISA stands for enzyme-linked immunosorbent assay.

The test system of data set [3] is Candida albicans. Briefly: Antimicrobial activity against antibiotic resistant Candida albicans clinical isolate 08030102 after 16 hrs by broth dilution method. Type of data set: functional. The note with it: isolate 08030102, 16 h. The method, boiled down:
(§2)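 Broth microdilution in Sabouraud liquid medium. Samples are stocks in 0.9% NaCl, 10 µL added to 90 µL broth plus 100 µL of 2 × 10^5 CFU/mL yeast suspension. Incubated 16 h at 28°C, growth read by A600. MIC is the lowest concentration completely inhibiting growth; mean of three independent experiments.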
On the technique in general: Dilution methods test growth across graded concentrations, often in twofold steps.

In another data set the test system is HEK293. Briefly: Cytotoxicity against HEK293 cells assessed as cell viability at 0.39 to 100 ug/ml after 24 hrs by MTT assay. Type of data set: cell-based. The note with it: human, hek293, 24 h. The method, boiled down:
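HEK293 seeded at 1 × 10^5 cells/mL in DMEM with 10% fetal calf serum and penicillin-streptomycin, 37 °C, 5% CO2. Cells exposed to sample for 24 h, then given MTT (5 mg/mL); formazan dissolved in DMSO and read at 570 nm. Done in triplicate.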
On the technique in general: Formazan colour is commonly taken as a measure of viable cells.

Data set [4] can be described thus: Induction of hemolysis in human RBC at 320 ug/mL after 30 mins. The data set is classed as cell-based, Erythrocyte. The note with it: red blood cells, read-out: Activity. The method, boiled down:
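Serial dilutions were incubated with human erythrocytes for 30 min at 37°C. Supernatant absorbance was read at 540 nm after centrifugation. Hemolysis is expressed as % of the 1% Triton X-100 lysis value, pooled from three independent experiments. The highest concentration tested was 320 µg/mL.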

The test system of data set [5] is Candida albicans. Briefly: Antimicrobial activity against antibiotic resistant Candida albicans clinical isolate 08030809 assessed as clone count at MIC after 3 hrs by colony counting assay (reference value: 3687 +/- 543 CFU). Type of data set: functional.
Data set [6] has as its system Candida albicans. Briefly: Antimicrobial activity against antibiotic resistant Candida albicans clinical isolate 08030809 in mouse vaginitis model assessed as decrease in colony count in lavage liquid of vagina at 20 ug administered as intravaginal instillation measured on day 11. Type of data set: functional.
Data set [7] deals with Candida albicans. Briefly: Antimicrobial activity against antibiotic resistant Candida albicans clinical isolate 08030401 after 16 hrs by broth dilution method. The note with it: isolate 08030401, 16 h. The data set is classed as functional. Summed up:
as §2

Data set [8] has as its system Candida albicans. Briefly: Antimicrobial activity against antibiotic resistant Candida albicans clinical isolate 08030809 in mouse vaginitis model assessed as decrease in colony count in lavage liquid of vagina at 50 ug administered as intravaginal instillation measured on day 16. Type of data set: functional.
Data set [9] relates to Mus musculus. Briefly: Antiinflammatory activity in antibiotic resistant Candida albicans clinical isolate 08030809 induced mouse vaginitis model assessed as reduction in IL-1beta secretion in vaginal tissue administered as intravaginal instillation measured on day 10 by ELISA. The following applies: Vagina. The data set is classed as functional, organism-based. Summed up:
as §1

The subject of data set [10] is Candida albicans. Briefly: Antimicrobial activity against antibiotic resistant Candida albicans clinical isolate 08030809 compound treated in NaCl solution measured after 36 hrs by disc diffusion method. The following applies: isolate 08030809, 36 h. Type of data set: functional. The method, boiled down: (§3)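 Salt-tolerance test: peptide at 2 mg/mL was prepared in sterile ddH2O, in 150 mM NaCl, or in PBS (150 mM NaCl, 2.7 mM KCl, 1.5 mM KH2PO4, 8 mM K2HPO4, pH 7.2). Anti-C. albicans activity was then assessed by inhibition zone on Sabouraud medium with 0.7% agar.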

In data set [11] the test system is Mus musculus. Briefly: Antiinflammatory activity in antibiotic resistant Candida albicans clinical isolate 08030809 induced mouse vaginitis model assessed as reduction in TNF-alpha secretion in vaginal tissue administered as intravaginal instillation measured on day 10 by ELISA. The data set is classed as functional, organism-based. The note with it: Vagina. The method, boiled down: as §1

Data set [12] concerns Candida albicans. Briefly: Antimicrobial activity against antibiotic resistant Candida albicans clinical isolate 08030809 assessed as clone count at MIC after 12 hrs by colony counting assay (reference value: 54153 +/- 8769 CFU). The data set is classed as functional.
For data set [13], the system named is Candida albicans. Briefly: Antimicrobial activity against antibiotic resistant Candida albicans clinical isolate 08030809 compound treated in PBS solution measured after 36 hrs by disc diffusion method. The data set is classed as functional. The following applies: isolate 08030809, 36 h. The method, boiled down:
as §3

Data set [14] concerns Candida albicans. Briefly: Antimicrobial activity against antibiotic resistant Candida albicans clinical isolate 08030809 assessed as clone count at MIC after 6 hrs by colony counting assay (reference value: 14536 +/- 2467 CFU). The data set is classed as functional.
The subject of data set [15] is Mus musculus. Briefly: Antiinflammatory activity in antibiotic resistant Candida albicans clinical isolate 08030809 induced mouse vaginitis model assessed as reduction in IL-6 secretion in vaginal tissue at 20 ug administered as intravaginal instillation measured on day 10 by ELISA. The data set is classed as functional, Vagina. Summed up: as §1
Data set [16] concerns Candida albicans. Briefly: Antimicrobial activity against antibiotic resistant Candida albicans clinical isolate 08030809 assessed as clone count at 10 times MIC after 1 min by colony counting assay (reference value: 62 +/- 7 CFU). Type of data set: functional.
Data set [17] has as its system Candida albicans. Briefly: Antimicrobial activity against antibiotic resistant Candida albicans clinical isolate 08030809 in mouse vaginitis model assessed as decrease in colony count in lavage liquid of vagina at 50 ug administered as intravaginal instillation measured on day 6. The data set is classed as functional.
Data set [18] deals with Mus musculus. Briefly: Antiinflammatory activity in antibiotic resistant Candida albicans clinical isolate 08030809 induced mouse vaginitis model assessed as reduction in IL-10 secretion in vaginal tissue at 20 ug administered as intravaginal instillation measured on day 10 by ELISA. Type of data set: functional, Vagina. The method, boiled down: as §1
Data set [19] deals with Mus musculus. Briefly: Antiinflammatory activity in antibiotic resistant Candida albicans clinical isolate 08030809 induced mouse vaginitis model assessed as reduction in microabscess number in vaginal tissue at 50 ug administered as intravaginal instillation measured after 16 days by hematoxylin-eosin staining based microscopic method. Type of data set: functional, organism-based. The note with it: Vagina. Summed up:
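Mice given weekly subcutaneous estradiol valerate (0.5 mg in 0.1 mL vegetable oil) 72 h before infection. Infected intravaginally with 20 µL of 10^7 CFU/mL C. albicans 08030809. Intravaginal instillation of 20 µL daily for 16 days. Vaginal canals excised after lavage, formalin-fixed, paraffin-embedded, HE-stained. Microabscesses counted per high-power field over 6 fields per section, three independent experiments.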

Data set [20] deals with Candida albicans. Briefly: Antimicrobial activity against antibiotic resistant Candida albicans clinical isolate 08030809 after 16 hrs by broth dilution method. The data set is classed as functional. The note with it: isolate 08030809, 16 h. The method, boiled down:
as §2

Data set [21] has as its system Candida albicans. Briefly: Antimicrobial activity against antibiotic resistant Candida albicans clinical isolate 08030809 assessed as clone count at 5 times MIC after 1 min by colony counting assay (reference value: 62 +/- 7 CFU). Type of data set: functional.

For orientation: MIC means the smallest concentration in the dilution series that meets the test's criterion for growth inhibition. Low values mean inhibition by little substance, high ones a need for much substance. For the substance H-VKRWKKWRWKWKKWV-NH2, the result with Candida albicans [1] and in the data set with Mus musculus [19] was Active. For the same substance, the “inhibition (INH)” value with Mus musculus [2] was found to be 32%; in the data set with Candida albicans [6], 37%; in the data set on Candida albicans [8], 83%; with Mus musculus [15], 46%; in the data set on Candida albicans [17], 48%; in the data set with Mus musculus [18], 39%. The MIC against Candida albicans [3] was found to be 3.13 µg/mL; against Candida albicans [7], 4.69 µg/mL; against Candida albicans [10], 1.4 µg/mL; in the data set with Candida albicans [13] it was 1.4 µg/mL; against Candida albicans [20], 1.4 µg/mL. The Activity result in the data set on HEK293 is “Non-toxic”; with Candida albicans [5] it was 0 CFU; with Mus musculus [9], “Dose-dependent effect”; in the data set on Mus musculus [11], “Dose-dependent effect”; in the data set on Candida albicans [12] it was 0 CFU; in the data set with Candida albicans [14], 0 CFU. Besides, the Activity in the data set with Candida albicans [16] was found to be 6 CFU; with Candida albicans [21], 10 CFU. In addition, the hemolysis at 0.5 h, 320 ug/mL in [4] amounted to 3.1%.
